Experimental data reported in ChEMBL document CHEMBL5678805, “Intermittent administration of MEK inhibitor GDC-0973 plus PI3K inhibitor GDC-0941 triggers robust apoptosis and tumor growth inhibition” (Cancer Res, 2012).
The source made the active and inactive calls. The rule behind the calls is not given here.

Experiments:
A2058 [1] = assay: Antitumor activity against human A2058 cells xenografted in mouse assessed as tumor growth inhibition at 15 mg/kg, po administered every third day for 21 days; format: functional; details: A2058, 504 h, time 21 day, read-out: TGI
How it was run: (§1)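 Human tumor xenografts in mice. Drugs given orally, as single agents or combined with the PI3K inhibitor. Schedules were daily (QD) or every third day (Q3D) over 21 days. Tumor volume was measured by caliper as (L×W×W)/2. %TGI = 100×[1 − AUC(treatment/d)/AUC(vehicle/d)] from fitted growth curves, with group means. Tumor lysates were immunoblotted for pS6.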

[2] = target: Hepatocyte growth factor receptor (Homo sapiens, UniProt P08581); assay: Inhibition of Met (unknown origin)
Ephrin type-A receptor 4 = Ephrin type-A receptor 4 (Homo sapiens, UniProt P54764); assay: Inhibition of EphA4 (unknown origin)
[3] = target: Tyrosine-protein kinase SYK (Homo sapiens, UniProt P43405); assay: Inhibition of SYK (unknown origin)
[4] = target: Phosphatidylinositol 4,5-bisphosphate 3-kinase catalytic subunit gamma isoform (Homo sapiens, UniProt P48736); assay: Inhibition of PI3Kgamma (unknown origin)
888-mel [5] = assay: Induction of apoptosis in human 888-mel cells assessed as increase in cleaved PARP level preincubated with compound for 24 hrs followed by compound washout and measured after 2 hrs in presence of 4-(2-(1H-indazol-4-yl)-6-((4-(methylsulfonyl)piperazin-1-yl)methyl)thieno[3,2-d]pyrimidin-4-yl)morpholine by immunoblotting analysis; format: functional, cell-based
How it was run: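 The medium was then exchanged to remove compound. Lysates were prepared 2 and 24 h after washout and immunoblotted for cleaved PARP, p-AKT and p-ERK using HRP secondary antibody and ECL.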

888-mel [6] = assay: Inhibition of ERK phosphorylation in human 888-mel cells incubated for 24 hrs by immunoblotting analysis; format: cell-based
A2058 [7] = assay: Antitumor activity against human A2058 cells xenografted in mouse assessed as tumor growth inhibition at 6 mg/kg, po administered once a day for 21 days; format: functional; details: A2058, 504 h, time 21 day, read-out: TGI; how it was run: as §1
[8] = target: Mast/stem cell growth factor receptor Kit (Homo sapiens, UniProt P10721); assay: Inhibition of Kit (unknown origin)
Casein kinase 2 = Casein kinase 2 (Homo sapiens, UniProt P67870+P68400+P19784+Q8NEV1); assay: Inhibition of CK2 (unknown origin); format: protein assay
EBC-1 = assay: Antitumor activity against human EBC-1 cells harboring MET amp and EGFR G719S/L858R mutant xenografted in mouse assessed as tumor growth inhibition at 10 mg/kg, po; format: functional; details: read-out: TGI
How it was run: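 Single-agent dose ranging in human tumor xenograft mice at 2.5, 5 or 10 mg/kg oral. Tumor volume was measured by caliper as (L×W×W)/2. %TGI = 100×[1 − AUC(treatment/d)/AUC(vehicle/d)] from the fitted growth curve per dose group, relative to vehicle.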

[9] = target: Mitogen-activated protein kinase kinase kinase kinase 3 (Homo sapiens, UniProt Q8IVH8); assay: Inhibition of MAP4K3 (unknown origin)
[10] = target: Serine/threonine-protein kinase pim-1 (Homo sapiens, UniProt P11309); assay: Inhibition of PIM1 (unknown origin)
NCI-H2122 = assay: Antitumor activity against human NCI-H2122 cells xenografted in mouse assessed as reduction in ERK phosphorylation at 1 to 10 mg/kg, po administered for 3 days and measured at 24 hrs by Western blot analysis; format: functional; design: scale not given: the % may be the effect or the level left; details: time 96 hrs
How it was run: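 NCI-H2122 xenograft mice received 3 daily oral doses of 1, 3, 5 or 10 mg/kg. Tumors were collected 2, 8 and 24 h after the last dose, pulverized on dry ice and lysed. Lysates were run on 4–12% SDS-PAGE and transferred to nitrocellulose. p-ERK1/2 and t-ERK1/2 bands were quantified on an Odyssey imager and expressed relative to vehicle-treated mice (0 h).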

[11] = target: BDNF/NT-3 growth factors receptor (Homo sapiens, UniProt Q16620); assay: Inhibition of TrkB (unknown origin)
[12] = target: Epidermal growth factor receptor (Homo sapiens, UniProt P00533); assay: Inhibition of EGFR (unknown origin)
A2058 [13] = assay: Antitumor activity against human A2058 cells harboring BRAF V600E/PTEN deletion mutant xenografted in mouse assessed as suppression of S6 phosphorylation at 15 mg/kg, po administered every third day for 21 days and measured after 72 hrs post dose in presence of 4-(2-(1H-indazol-4-yl)-6-((4-(methylsulfonyl)piperazin-1-yl)methyl)thieno[3,2-d]pyrimidin-4-yl)morpholine by Western blot analysis; format: functional, organism-based; details: time 576.0 hrs; how it was run: as §1
A375.X1 = assay: Antitumor activity against human A375.X1 cells xenografted in po dosed mouse assessed as reduction in ERK phosphorylation administered for 3 days and measured at 2 to 24 hrs by Western blot analysis; format: functional, organism-based; details: dose 1-10 mg/kg, time 74-96 hrs
How it was run: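 A375.X1 xenograft mice were dosed orally at 1, 3, 5 or 10 mg/kg once daily for 3 days. Tumors were collected 2, 8 and 24 h after the last dose, pulverized frozen and resolved by 4–12% SDS-PAGE. p-ERK1/2 and t-ERK1/2 were measured by Western blot and quantified by band intensity, relative to vehicle-treated mice (0 h).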

888-mel [14] = assay: Inhibition of S6 phosphorylation in human 888-mel cells preincubated with compound for 24 hrs followed by compound washout and measured after 2 hrs in presence of 4-(2-(1H-indazol-4-yl)-6-((4-(methylsulfonyl)piperazin-1-yl)methyl)thieno[3,2-d]pyrimidin-4-yl)morpholine by immunoblotting analysis; format: cell-based
G-361 = assay: Antiproliferative activity against human G361 cells assessed reduction in cell viability incubated for 4 days in presence of 4-(2-(1H-indazol-4-yl)-6-((4-(methylsulfonyl)piperazin-1-yl)methyl)thieno[3,2-d]pyrimidin-4-yl)morpholine by celltiter-glo assay; format: functional; details: time 4 day
How it was run: (§2)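 4-day CellTiter-Glo viability read-out on melanoma lines, cells exposed to increasing concentrations of each inhibitor alone and in combination.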

[15] = target: Receptor tyrosine-protein kinase erbB-2 (Homo sapiens, UniProt P04626); assay: Inhibition of ErbB2 (unknown origin)
[16] = target: Calcium/calmodulin-dependent protein kinase type 1 (Homo sapiens, UniProt Q14012); assay: Inhibition of CaMK1 (unknown origin)
NCI-H460 = assay: Antitumor activity against human NCI-H460 cells harboring KRAS Q61H/PIK3CA E545K/LKB1 Q37/CDKN2A mutant xenografted in mouse assessed as tumor growth inhibition at 2.5 mg/kg, po; format: functional; details: read-out: TGI
How it was run: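 Human tumor xenografts in mice were dosed orally at the indicated mg/kg. Tumor volume was measured with calipers as (L×W×W)/2. %TGI = 100 × [1 − (AUC treatment/d)/(AUC vehicle/d)], using the area under the fitted tumor-growth curve per day for each dose group relative to vehicle.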

A2058 [17] = assay: Antitumor activity against human A2058 cells harboring BRAF V600E/PTEN deletion mutant xenografted in mouse assessed as decrease in tumor volume at 1.5 mg/kg, po administered once daily for 21 days in presence of GDC-0980 by digital calipers analysis; format: functional, organism-based; details: time 21.0 day
C32 = assay: Antiproliferative activity against human C32 cells assessed reduction in cell viability incubated for 4 days in presence of 4-(2-(1H-indazol-4-yl)-6-((4-(methylsulfonyl)piperazin-1-yl)methyl)thieno[3,2-d]pyrimidin-4-yl)morpholine by celltiter-glo assay; format: functional; details: time 4 day; how it was run: as §2

Epidermal growth factor receptor, sequence (P00533 whole entry): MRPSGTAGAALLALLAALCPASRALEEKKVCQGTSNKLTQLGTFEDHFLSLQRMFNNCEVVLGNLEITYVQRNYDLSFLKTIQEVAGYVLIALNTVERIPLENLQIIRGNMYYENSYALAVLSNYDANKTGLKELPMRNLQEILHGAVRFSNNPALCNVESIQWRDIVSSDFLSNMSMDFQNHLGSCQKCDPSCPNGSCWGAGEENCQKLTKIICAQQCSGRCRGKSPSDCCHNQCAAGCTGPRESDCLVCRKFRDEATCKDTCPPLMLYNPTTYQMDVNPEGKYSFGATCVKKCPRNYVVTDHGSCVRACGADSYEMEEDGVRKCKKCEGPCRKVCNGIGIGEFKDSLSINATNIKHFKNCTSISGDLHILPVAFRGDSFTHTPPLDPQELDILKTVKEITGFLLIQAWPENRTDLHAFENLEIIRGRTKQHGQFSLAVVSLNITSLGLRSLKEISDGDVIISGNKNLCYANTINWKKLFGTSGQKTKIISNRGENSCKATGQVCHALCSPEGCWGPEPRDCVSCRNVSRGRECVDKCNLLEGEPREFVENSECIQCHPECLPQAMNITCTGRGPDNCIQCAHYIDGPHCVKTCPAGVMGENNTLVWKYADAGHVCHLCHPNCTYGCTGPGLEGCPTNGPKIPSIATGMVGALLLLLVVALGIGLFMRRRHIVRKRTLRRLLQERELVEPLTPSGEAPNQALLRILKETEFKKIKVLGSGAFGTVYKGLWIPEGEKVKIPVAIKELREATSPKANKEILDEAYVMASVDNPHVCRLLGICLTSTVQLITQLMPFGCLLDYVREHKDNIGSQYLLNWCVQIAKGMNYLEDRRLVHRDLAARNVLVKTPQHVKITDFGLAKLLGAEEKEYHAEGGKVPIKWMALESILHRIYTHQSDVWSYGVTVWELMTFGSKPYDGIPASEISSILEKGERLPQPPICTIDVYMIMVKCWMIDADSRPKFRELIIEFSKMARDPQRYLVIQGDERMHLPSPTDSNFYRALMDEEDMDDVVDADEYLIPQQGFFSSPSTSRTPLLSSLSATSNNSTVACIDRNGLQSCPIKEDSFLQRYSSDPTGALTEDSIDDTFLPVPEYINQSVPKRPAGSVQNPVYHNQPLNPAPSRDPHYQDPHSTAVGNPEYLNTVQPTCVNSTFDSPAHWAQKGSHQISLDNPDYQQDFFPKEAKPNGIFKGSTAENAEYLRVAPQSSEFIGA
Mast/stem cell growth factor receptor Kit, sequence (P10721 whole entry): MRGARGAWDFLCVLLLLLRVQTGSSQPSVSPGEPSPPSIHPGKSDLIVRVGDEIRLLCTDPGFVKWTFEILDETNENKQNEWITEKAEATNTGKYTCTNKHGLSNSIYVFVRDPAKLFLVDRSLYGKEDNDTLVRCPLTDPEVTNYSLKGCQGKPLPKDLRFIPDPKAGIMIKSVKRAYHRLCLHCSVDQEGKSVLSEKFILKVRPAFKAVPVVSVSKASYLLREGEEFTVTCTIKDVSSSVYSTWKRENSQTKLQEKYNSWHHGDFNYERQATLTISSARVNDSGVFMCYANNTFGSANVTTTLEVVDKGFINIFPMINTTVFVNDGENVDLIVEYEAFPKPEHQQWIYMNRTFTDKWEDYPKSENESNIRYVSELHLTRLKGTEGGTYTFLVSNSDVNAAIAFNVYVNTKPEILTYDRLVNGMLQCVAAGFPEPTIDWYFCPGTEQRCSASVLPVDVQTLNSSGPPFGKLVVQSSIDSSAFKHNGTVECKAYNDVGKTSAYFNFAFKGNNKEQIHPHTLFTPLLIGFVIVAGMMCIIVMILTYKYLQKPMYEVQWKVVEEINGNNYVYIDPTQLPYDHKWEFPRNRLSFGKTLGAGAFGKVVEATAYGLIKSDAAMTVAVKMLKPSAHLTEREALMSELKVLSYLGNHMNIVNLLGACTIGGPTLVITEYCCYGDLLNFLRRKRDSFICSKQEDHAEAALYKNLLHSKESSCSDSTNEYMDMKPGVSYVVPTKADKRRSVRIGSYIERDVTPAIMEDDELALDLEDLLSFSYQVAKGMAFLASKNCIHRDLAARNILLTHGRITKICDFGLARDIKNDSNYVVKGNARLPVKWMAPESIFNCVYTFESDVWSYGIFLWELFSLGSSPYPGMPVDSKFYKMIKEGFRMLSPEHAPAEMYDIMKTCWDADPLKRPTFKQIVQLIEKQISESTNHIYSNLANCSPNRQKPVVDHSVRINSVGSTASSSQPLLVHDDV
Phosphatidylinositol 4,5-bisphosphate 3-kinase catalytic subunit gamma isoform, sequence (P48736 whole entry, canonical isoform): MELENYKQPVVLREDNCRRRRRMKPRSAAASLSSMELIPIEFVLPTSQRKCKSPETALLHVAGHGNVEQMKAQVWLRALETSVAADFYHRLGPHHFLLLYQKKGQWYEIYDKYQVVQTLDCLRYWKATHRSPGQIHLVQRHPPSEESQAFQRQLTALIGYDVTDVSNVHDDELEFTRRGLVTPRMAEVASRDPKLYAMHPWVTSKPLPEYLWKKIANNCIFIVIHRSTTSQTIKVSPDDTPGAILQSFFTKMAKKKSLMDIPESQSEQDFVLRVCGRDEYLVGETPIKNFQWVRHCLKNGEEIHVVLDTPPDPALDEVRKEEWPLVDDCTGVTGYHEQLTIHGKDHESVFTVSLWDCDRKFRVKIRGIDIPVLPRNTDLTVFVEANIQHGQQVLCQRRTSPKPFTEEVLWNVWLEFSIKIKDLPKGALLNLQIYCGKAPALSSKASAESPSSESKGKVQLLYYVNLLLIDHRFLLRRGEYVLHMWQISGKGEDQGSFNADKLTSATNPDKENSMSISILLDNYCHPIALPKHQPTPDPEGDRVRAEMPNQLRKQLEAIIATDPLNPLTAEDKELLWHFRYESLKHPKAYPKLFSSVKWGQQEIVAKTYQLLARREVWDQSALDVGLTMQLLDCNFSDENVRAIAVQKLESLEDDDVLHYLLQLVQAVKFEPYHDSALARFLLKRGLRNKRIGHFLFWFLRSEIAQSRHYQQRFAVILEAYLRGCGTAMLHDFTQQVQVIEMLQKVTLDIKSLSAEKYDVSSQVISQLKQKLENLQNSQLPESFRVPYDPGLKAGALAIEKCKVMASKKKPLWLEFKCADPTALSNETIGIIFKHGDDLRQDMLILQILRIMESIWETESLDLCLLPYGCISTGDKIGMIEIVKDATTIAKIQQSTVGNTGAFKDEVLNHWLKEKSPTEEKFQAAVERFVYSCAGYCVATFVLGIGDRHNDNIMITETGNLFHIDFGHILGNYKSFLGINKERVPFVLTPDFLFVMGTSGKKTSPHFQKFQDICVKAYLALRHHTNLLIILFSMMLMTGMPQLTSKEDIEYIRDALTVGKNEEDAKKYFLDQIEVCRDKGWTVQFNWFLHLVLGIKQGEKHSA
Mitogen-activated protein kinase kinase kinase kinase 3, sequence (Q8IVH8 whole entry): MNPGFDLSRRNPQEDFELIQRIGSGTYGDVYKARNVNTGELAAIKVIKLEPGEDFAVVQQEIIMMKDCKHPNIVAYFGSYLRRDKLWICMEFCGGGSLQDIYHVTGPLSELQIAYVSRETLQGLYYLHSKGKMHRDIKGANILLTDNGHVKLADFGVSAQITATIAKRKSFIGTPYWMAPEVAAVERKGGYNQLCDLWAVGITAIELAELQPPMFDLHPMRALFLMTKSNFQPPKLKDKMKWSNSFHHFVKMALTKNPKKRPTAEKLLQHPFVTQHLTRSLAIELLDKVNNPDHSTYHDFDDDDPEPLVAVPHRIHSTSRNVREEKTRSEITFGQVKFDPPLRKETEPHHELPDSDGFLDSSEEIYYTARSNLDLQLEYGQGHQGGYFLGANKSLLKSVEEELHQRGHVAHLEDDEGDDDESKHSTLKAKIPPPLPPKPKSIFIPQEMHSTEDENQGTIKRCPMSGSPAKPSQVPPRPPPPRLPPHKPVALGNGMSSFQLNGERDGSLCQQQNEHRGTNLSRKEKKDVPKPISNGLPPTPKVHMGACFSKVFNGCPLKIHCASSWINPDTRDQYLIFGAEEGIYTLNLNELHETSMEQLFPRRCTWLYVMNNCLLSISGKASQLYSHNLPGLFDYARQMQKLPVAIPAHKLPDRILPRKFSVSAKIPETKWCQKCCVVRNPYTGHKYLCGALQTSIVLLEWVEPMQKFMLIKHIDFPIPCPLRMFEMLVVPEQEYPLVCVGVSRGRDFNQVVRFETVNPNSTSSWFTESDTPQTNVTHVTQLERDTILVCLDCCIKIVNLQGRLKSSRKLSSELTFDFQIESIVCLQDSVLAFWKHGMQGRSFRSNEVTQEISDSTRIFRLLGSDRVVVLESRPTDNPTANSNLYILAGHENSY
BDNF/NT-3 growth factors receptor, sequence (Q16620 whole entry): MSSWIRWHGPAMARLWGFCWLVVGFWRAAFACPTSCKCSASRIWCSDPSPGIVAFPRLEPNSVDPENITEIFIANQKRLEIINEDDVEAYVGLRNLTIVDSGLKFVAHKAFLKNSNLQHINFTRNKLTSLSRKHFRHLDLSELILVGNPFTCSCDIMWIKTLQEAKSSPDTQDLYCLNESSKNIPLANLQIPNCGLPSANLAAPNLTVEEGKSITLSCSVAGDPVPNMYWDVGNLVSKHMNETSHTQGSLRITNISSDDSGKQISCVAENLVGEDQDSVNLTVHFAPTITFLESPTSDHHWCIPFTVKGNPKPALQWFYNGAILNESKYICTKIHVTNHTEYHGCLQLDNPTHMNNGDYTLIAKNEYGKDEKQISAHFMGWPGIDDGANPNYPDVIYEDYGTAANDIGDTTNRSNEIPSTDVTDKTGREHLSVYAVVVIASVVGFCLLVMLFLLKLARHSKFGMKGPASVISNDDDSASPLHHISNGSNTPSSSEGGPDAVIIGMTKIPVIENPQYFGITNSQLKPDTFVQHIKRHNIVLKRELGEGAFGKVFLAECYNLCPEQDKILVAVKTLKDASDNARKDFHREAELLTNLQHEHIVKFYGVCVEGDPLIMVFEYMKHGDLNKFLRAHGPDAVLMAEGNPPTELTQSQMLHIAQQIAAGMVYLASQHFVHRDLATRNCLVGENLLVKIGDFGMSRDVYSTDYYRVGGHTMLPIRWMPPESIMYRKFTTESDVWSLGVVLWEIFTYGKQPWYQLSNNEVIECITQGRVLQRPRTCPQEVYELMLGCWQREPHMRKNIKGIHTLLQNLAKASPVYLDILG

SMILES: O=C(c1ccc(F)c(F)c1Nc1ccc(I)cc1F)N1CC(O)([C@@H]2CCCCN2)C1 [COBIMETINIB]
- inhibition in vivo at 15 mg/kg (A2058 [1]): 41%
- IC50 [2]: > 10 µM
- IC50 (Ephrin type-A receptor 4): > 10 µM
- IC50 [3]: > 10 µM
- IC50 [4]: > 10 µM
- Activity (888-mel [5]): inactive
- inhibition (888-mel [6]): Active
- inhibition in vivo at 6 mg/kg (A2058 [7]): 44%
- IC50 [8]: > 10 µM
- IC50 (Casein kinase 2): > 10 µM
- inhibition in vivo at 10 mg/kg (EBC-1): 40%
- IC50 [9]: > 10 µM
- IC50 [10]: > 10 µM
- Activity (NCI-H2122): 73%
- IC50 [11]: > 10 µM
- IC50 [12]: > 10 µM
- Activity (A2058 [13]): Active
- Activity (A375.X1): Dose-Dependent Effect
- inhibition (888-mel [14]): Active
- Activity (G-361): 60%
- IC50 [15]: > 10 µM
- IC50 [16]: > 10 µM
- inhibition in vivo at 2.5 mg/kg (NCI-H460): 32%
- Activity (A2058 [17]): Active
- Activity (C32): 60%
